In ChEMBL document CHEMBL2202988, “D-amino acid based protein arginine deiminase inhibitors: Synthesis, pharmacokinetics, and in cellulo efficacy” (ACS Med Chem Lett, 2012):
The source made the active and inactive calls. The rule behind the calls is not given here.

Tests used:
Mus musculus [1] = experiment: Toxicity in C57BL/6J mouse assessed as bloody stools at 150 mg/kg, po; assay type: organism-based; parameters: dose 150 mg/kg, route oral; details: in vivo
Method in brief: (§1)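 Mice dosed per os at graded levels up to 150 mg/kg; observable physiological signs (shaking, anxiety, hunching, heavy breathing, stool changes, diarrhea) recorded after treatment, with monitoring over the following days.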

Mus musculus [2] = experiment: Toxicity in C57BL/6J mouse assessed as heavy breathing at 150 mg/kg, po after 1 to 4 hrs; assay type: organism-based; parameters: dose 150 mg/kg, route oral; details: in vivo; method in brief: as §1
Mus musculus [3] = experiment: Toxicity in C57BL/6J mouse assessed as hunching at 150 mg/kg, po after 1 to 4 hrs; assay type: organism-based; parameters: dose 150 mg/kg, route oral; details: in vivo; method in brief: as §1
Mus musculus [4] = experiment: Drug metabolism in C57Bl/6 mouse at 10 mg/kg, ip measured within 4 hrs by LC-MS/MS analysis; assay type: ADME, organism-based; parameters: dose 10 mg/kg, route intraperitoneal; details: in vivo
Method in brief: (§2)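 Mice dosed by iv (2.5 or 10 mg/kg) or ip (10 mg/kg) injection; serum/plasma drug levels measured over time up to 4 h, plotted as mean levels.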

Liver = experiment: Half life in mouse liver microsomes; assay type: ADME, Microsome
Method in brief: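 Stability assessed by incubation with murine hepatic microsomes; half-life derived from compound remaining over time.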

Mus musculus [5] = experiment: Drug metabolism in C57Bl/6 mouse at 10 mg/kg, iv measured within 2 hrs by LC-MS/MS analysis; assay type: ADME, organism-based; parameters: dose 10 mg/kg, route intravenous; details: in vivo; method in brief: as §2
MDA-MB-231 [6] = experiment: Induction of apoptosis in human MDA-MB-231 cells assessed as increase in caspase-3 activity; assay type: functional, cell-based
Method in brief: (§3)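 MDA-MB-231 cells given inhibitor at 100, 200 and 400 μM; caspase 3 activity measured 96 h after administration.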

MDA-MB-231 [7] = experiment: Antiproliferative activity against human MDA-MB-231 cells assessed as Ki-67 level at 100 to 400 uM; assay type: functional, cell-based
Method in brief: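 MDA-MB-231 triple-negative breast cancer cells (PAD1-overexpressing) exposed to inhibitor at 100, 200 and 400 μM; Ki-67 level taken as the proliferation read-out; tunicamycin at increasing amounts served as positive control for cell-cycle arrest.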

MDA-MB-231 [8] = experiment: Cytotoxicity against human MDA-MB-231 cells assessed as decrease in cell number at 400 uM after 96 hrs by trypan blue assay; assay type: functional, cell-based
Method in brief: (§4)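 MDA-MB-231 breast cancer cells (PAD1-overexpressing) exposed to inhibitor at 100, 200 and 400 μM; percent viability and cell number read 96 h after addition.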

MDA-MB-231 [9] = experiment: Cytotoxicity against human MDA-MB-231 cells assessed as decrease in cell viability at 200 to 400 uM after 96 hrs by trypan blue assay; assay type: functional, cell-based; method in brief: as §4
Mus musculus [10] = experiment: Toxicity in po dosed C57BL/6J mouse; assay type: organism-based; details: in vivo
Method in brief: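 Mice (n = 10 per group) were dosed per os at varying doses up to 150 mg/kg. Percent change in total body weight was tracked to 96 h, along with observable signs of toxicity. MTD was taken as the highest dose causing no weight loss or significant toxicity signs. Weight change was tested for significance (P < 0.05).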

Mus musculus [11] = experiment: Toxicity in C57BL/6J mouse assessed as loss in body weight at 100 to 150 mg/kg, po after 96 hrs; assay type: organism-based; parameters: dose 100-150 mg/kg, route oral; details: in vivo
Method in brief: (§5)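 Oral dosing of mice (n = 10) at varying doses up to 150 mg/kg; percent change in body weight followed to 96 h, significance at P <0.05.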

Mus musculus [12] = experiment: Toxicity in C57BL/6J mouse assessed as anxiety at 150 mg/kg, po after 1 to 4 hrs; assay type: organism-based; parameters: dose 150 mg/kg, route oral; details: in vivo; method in brief: as §1
Mus musculus [13] = experiment: Toxicity in C57BL/6J mouse assessed as occurrence of diarrhea at 150 mg/kg, po after 2 to 3 days; assay type: organism-based; parameters: dose 150 mg/kg, route oral; details: in vivo; method in brief: as §1
Mus musculus [14] = experiment: Toxicity in C57BL/6J mouse assessed as body shaking at 150 mg/kg, po after 1 to 4 hrs; assay type: organism-based; parameters: dose 150 mg/kg, route oral; details: in vivo; method in brief: as §1
MDA-MB-231 [15] = experiment: Induction of apoptosis in human MDA-MB-231 cells assessed as caspase-3 activity at 100 to 400 uM; assay type: functional, cell-based; method in brief: as §3
MDA-MB-231 [16] = experiment: Cytotoxicity against human MDA-MB-231 cells assessed as cell viability at 400 uM after 96 hrs by trypan blue assay; assay type: functional, cell-based; method in brief: as §4
Mus musculus [17] = experiment: Toxicity in C57BL/6J mouse assessed as change in body weight at 5 to 150 mg/kg, po after 1 to 96 hrs; assay type: organism-based; parameters: route oral; details: in vivo; method in brief: as §5
[18] = Drug level in C57Bl/6 mouse serum at 10 mg/kg, ip after 4 hrs by LC-MS/MS analysis; assay type: ADME, organism-based; parameters: dose 10 mg/kg, route intraperitoneal; details: read-out: Drug uptake; method in brief: as §2
[19] = Drug level in C57Bl/6 mouse serum at 2.5 mg/kg, iv after 4 hrs by LC-MS/MS analysis; assay type: ADME, organism-based; parameters: dose 2.5 mg/kg, route intravenous; details: read-out: Drug uptake; method in brief: as §2
[20] = Drug level in C57Bl/6 mouse serum at 2.5 mg/kg, iv after 2 hrs by LC-MS/MS analysis; assay type: ADME, organism-based; parameters: dose 2.5 mg/kg, route intravenous; details: read-out: Drug uptake; method in brief: as §2
MDA-MB-231 [21] = experiment: Antiproliferative activity against human MDA-MB-231 cells assessed as decrease in Ki-67 level; assay type: functional, cell-based
Method in brief: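 MDA-MB-231 triple-negative breast cancer cells (PAD1-overexpressing) treated at 100, 200 and 400 μM. Ki-67 levels assessed 96 h after administration. Tunicamycin served as the positive control for cell cycle arrest.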

For N=C(CCl)NCCC[C@H](NC(=O)c1ccccc1)C(N)=O, the Activity (Mus musculus [1]) was “Toxic”, the Activity (Mus musculus [2]) was “Toxic” and the Activity (Mus musculus [3]) was “Toxic”. For the same compound, the Drug metabolism (Mus musculus [4]) was “Active”, the t1/2 (Liver) was 37 min and the Drug metabolism (Mus musculus [5]) was “Active”. For the same compound, the Activity (MDA-MB-231 [6]) was “Dose-dependent effect”, the Activity (MDA-MB-231 [7]) was “inactive” and the Activity (MDA-MB-231 [8]) was “Active”. The Activity (MDA-MB-231 [9]) was “Active”, the MTD (Mus musculus [10]) was 75 mg/kg and the Activity (Mus musculus [11]) was “Toxic”. For the same compound, the Activity (Mus musculus [12]) was “Toxic”, the Activity (Mus musculus [13]) was “Toxic” and the Activity (Mus musculus [14]) was “Toxic”.

In the case of N=C(CF)NCCC[C@@H](NC(=O)c1ccccc1C(=O)O)C(N)=O, the Activity (MDA-MB-231 [15]) is reported as “inactive”, the Activity (MDA-MB-231 [7]) is reported as “inactive” and the Activity (MDA-MB-231 [16]) is reported as “inactive”. The Activity (MDA-MB-231 [8]) was “inactive”, the MTD (Mus musculus [10]) was > 150 mg/kg and the Activity (Mus musculus [17]) was “Non-toxic”.

In the case of N=C(CCl)NCCC[C@@H](NC(=O)c1ccccc1)C(N)=O, the concentration at 4 h [18] is reported as 10 nM, the concentration at 4 h [19] is reported as 10 nM and the concentration at 2 h [20] is reported as 21 nM. For the same compound, the t1/2 (Liver) was 33 min, the Activity (MDA-MB-231 [6]) was “Dose-dependent effect” and the Activity (MDA-MB-231 [7]) was “inactive”. The Activity (MDA-MB-231 [8]) was “Active”, the Activity (MDA-MB-231 [9]) was “Active” and the MTD (Mus musculus [10]) was > 150 mg/kg. For the same compound, the Activity (Mus musculus [17]) was “Non-toxic”.

In the case of CC(=O)N[C@H]1[C@@H](O[C@@H]2O[C@H](CC(O)[C@H]3O[C@@H](n4ccc(=O)[nH]c4=O)[C@H](O)[C@@H]3O)[C@H](O)[C@H](O)[C@H]2NC(=O)/C=C/CC(C)C)O[C@H](CO)[C@@H](N)[C@@H]1O (some centres not stated), the Activity (MDA-MB-231 [21]) is reported as “Active”.
